The values that follow come from ChEMBL document CHEMBL3259690, “Synthesis, structure-activity relationships, and biological studies of chromenochalcones as potential antileishmanial agents” (J Med Chem, 2014).

Data set [1] is described as follows: Cytotoxicity against African green monkey Vero cells after 72 hrs by MTT assay. The format is cell-based. As to conditions: chlorocebus sabaeus. The method in brief:
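Vero cells at 1 × 10⁵/mL exposed to seven concentrations from 400 μM at 37 °C, 5% CO₂, for 72 h. MTT (5 mg/mL) added for 2 h at 37 °C, formazan dissolved in DMSO, absorbance read at 544 nm. CC₅₀ estimated by the Huber and Koella method; at least duplicate measurements.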
In general terms: Tetrazolium assays rely on reduction of a dye to a coloured formazan, in cell work by metabolically active cells.

Data set [2] concerns Leishmania donovani. The data set is described as follows: Antileishmanial activity against Leishmania donovani MHOM/IN/80/Dd8 amastigotes infected in syrian golden hamster assessed as decrease in parasite count in spleen at 50 mg/kg/day, po for 5 days measured on day 7 after last dose administration by giemsa staining. In kind it is functional. As to conditions: MHOM/IN/80/Dd8, Spleen. Summed up: (§1)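 Golden hamsters of either sex infected intracardially with 1 × 10⁷ L. donovani Dd8 amastigotes. After 15−20 days, pretreatment spleen biopsy; animals with +1 grade infection (5−10 amastigotes/100 spleen cell nuclei) used, 5−6 per compound. Aqueous suspensions dosed IP or PO for 5−10 consecutive days starting 2 days after biopsy. Splenic biopsies on day 7 and 28 after last dose, Giemsa counts; PI = 100 − [(ANAT×100)/(INAT×TIUC)].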

For data set [3], the system named is Leishmania donovani. As to the kind of experiment: Antileishmanial activity against Leishmania donovani MHOM/IN/80/Dd8 amastigotes infected in syrian golden hamster assessed as decrease in parasite count in spleen at 100 mg/kg/day, po for 5 days measured on day 7 after last dose administration by giemsa staining. In kind it is functional. As to conditions: MHOM/IN/80/Dd8, Spleen. The method in brief:
as §1

For data set [4], the system named is Leishmania donovani. The data set is described as follows: Induction of early apoptosis in Leishmania donovani MHOM/IN/80/Dd8 promastigotes at 0.78 uM after 12 hrs by Annexin V-FITC/propidium iodide staining based flow cytometry (reference value: 13.70%). The format is functional.
The subject of data set [5] is Leishmania donovani. As to the kind of experiment: Induction of early apoptosis in Leishmania donovani MHOM/IN/80/Dd8 promastigotes at 0.78 uM after 48 hrs by Annexin V-FITC/propidium iodide staining based flow cytometry (reference value: 13.70%). The format is functional.
In data set [6] the test system is Leishmania donovani. As to the kind of experiment: Induction of early apoptosis in Leishmania donovani MHOM/IN/80/Dd8 promastigotes at 0.78 uM after 72 hrs by Annexin V-FITC/propidium iodide staining based flow cytometry (reference value: 13.70%). In kind it is functional. On the technique in general: Flow cytometry measures light scatter and fluorescence of single cells or particles in a stream.

For data set [7], the system named is Leishmania donovani. As to the kind of experiment: Induction of apoptosis in Leishmania donovani MHOM/IN/80/Dd8 promastigotes assessed as drop in mitochondrial membrane potential at 0.78 uM after 12 hrs by JC-1 dye based flow cytometry (reference value: 5.87%). The format is functional.
Data set [8] has as its system Leishmania donovani. As to the kind of experiment: Induction of apoptosis in Leishmania donovani MHOM/IN/80/Dd8 promastigotes assessed as drop in mitochondrial membrane potential at 0.78 uM after 24 hrs by JC-1 dye based flow cytometry (reference value: 5.87%). The format is functional.
In data set [9] the test system is J774.A1. As to the kind of experiment: Increase in TNF-alpha production in mouse J774A1 cells infected with Leishmania donovani at IC50 concentration after 24 hrs by sandwich ELISA relative to control. The format is functional. Summed up:
(§2)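 J774A.1 macrophages (1 × 10⁶) infected with Leishmania at 1:10, treated in 6-well plates at the compound's IC₅₀ concentration, 37 °C, CO₂. Supernatants from normal, infected-untreated and infected-treated cells collected after 24 h. IL-12, TNF-α, IL-10 and TGF-β measured by sandwich ELISA at 450 nm, in pg/mL. Two independent experiments in duplicate, mean ± SD; Student's t test against infected control.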

In data set [10] the test system is J774.A1. As to the kind of experiment: Decrease in IL-10 production in mouse J774A1 cells infected with Leishmania donovani at IC50 concentration after 24 hrs by sandwich ELISA relative to control. The format is functional. The method in brief:
as §2
Background: ELISA stands for enzyme-linked immunosorbent assay.

Data set [11] concerns J774.A1. As to the kind of experiment: Induction of nitric oxide production in mouse J774A1 cells infected with Leishmania donovani after 24 hrs by Griess reagent based spectrophotometric analysis relative to control. The format is functional. The method in brief:
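Infected J774A.1 macrophages (1 × 10⁶/mL) incubated with compound for 24 h; LPS 10 μg/mL as stimulant. Supernatant mixed 1:1 with Griess reagent at room temperature, absorbance at 540 nm, nitrite reported in μM. Normal, infected-untreated and infected-treated cells compared. Two independent experiments, mean ± SD; Student's t test against infected control.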

Data set [12] in a line: Stability of the compound in simulated intestinal fluid assessed as compound degradation at 10 uM by HPLC-UV analysis. The format is physicochemical. As to conditions: read-out: Drug degradation. Summed up:
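Simulated gastric and intestinal fluids made to USP specifications. Compound at 10 μM incubated in SGF sampled at 0, 15, 30 and 60 min, and in SIF at 0, 30, 60, 90 and 120 min. Mean ± SEM.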

A short description of data set [13]: Half life in syrian golden hamster liver S9 fraction at 10 uM in presence of NADPH. In kind it is ADME, subcellular, Mesocricetus auratus. The method in brief:
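Hamster liver S9 (2 mg/mL protein), 50 mM Tris, 20 mM MgCl₂, 2 mM NADPH preincubated 10 min, then compound added at 10 μM final (1% organic) at 37 °C in triplicate. Sampled 0−60 min; no-NADPH control sampled at 0, 15, 30 and 60 min. Quenched with ice-cold methanol, extracted by LLE. Data as % parent remaining versus 0 min; testosterone as positive control.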

Data set [14] can be described thus: Tmax in Syrian golden hamster at 100 mg/kg, po administered via gavage as single dose by HPLC-UV analysis. As to conditions: in vivo. In kind it is ADME, organism-based, Mesocricetus auratus. More on the design: dose 100 mg/kg, route oral. The method in brief: (§3)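 Male Syrian golden hamsters (100 ± 15 g) given a single oral dose of 100 mg/kg. Plasma stored at −70 °C and assayed by HPLC-UV. Concentration–time profiles analysed non-compartmentally; values mean ± SD.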

The nature of data set [15]: Cmax in Syrian golden hamster at 100 mg/kg, po administered via gavage as single dose by HPLC-UV analysis. In kind it is ADME, organism-based, Mesocricetus auratus. On the set-up: dose 100 mg/kg, route oral. As to conditions: in vivo. Summed up: as §3
Data set [16] can be described thus: AUC (0 to infinity) in Syrian golden hamster at 100 mg/kg, po administered via gavage as single dose by HPLC-UV analysis. In kind it is ADME, organism-based, Mesocricetus auratus. Particulars: plasma. On the set-up: time infinity, dose 100 mg/kg, route oral.
A short description of data set [17]: Apparent oral clearance in Syrian golden hamster at 100 mg/kg, po administered via gavage as single dose by HPLC-UV analysis. More on the design: dose 100 mg/kg, route oral. As to conditions: in vivo. The format is ADME, organism-based, Mesocricetus auratus. The method in brief: as §3
The nature of data set [18]: Terminal half life in Syrian golden hamster at 100 mg/kg, po administered via gavage as single dose by HPLC-UV analysis. As to conditions: in vivo, read-out: beta t1/2 (converted). More on the design: dose 100 mg/kg, route oral. In kind it is ADME, organism-based, Mesocricetus auratus. The method in brief:
as §3

In a further data set the target is Albumin (Bos taurus, UniProt P02769). The data set is described as follows: Binding affinity to bovine serum albumin at 1 mmol/L by fluorescence spectrophotometer analysis. Particulars: cattle, isolated protein, 1000 µM. The format is ADME. The method in brief:
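BSA at 1.00 × 10⁻⁵ mol/L in 0.10 M Tris-HCl, pH 7.4, titrated with successive additions of 1.00 × 10⁻³ mol/L compound stock. Excitation at 280 nm, emission recorded 300−450 nm. Quenching analysed by Stern–Volmer and modified Stern–Volmer equations (τ₀ = 10⁻⁸ s).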

Data set [19] deals with Leishmania donovani. As to the kind of experiment: Antileishmanial activity against extracellular promastigote form of Leishmania donovani MHOM/IN/80/Dd8 expressing firefly luciferase gene assessed as inhibition of parasitic multiplication at 25 uM after 96 hrs by luminescence analysis. The format is functional. Particulars: MHOM/IN/80/Dd8, 96 h. Summed up: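 Late-log luciferase-expressing Dd8 promastigotes, 5 × 10⁵/mL in complete M-199, incubated with compound at 24 °C for 96 h. Aliquot mixed with Steady Glo and luminescence read as RLU. Inhibition of multiplication taken from luciferase signal of treated versus untreated parasites.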

Albumin, sequence (P02769 whole entry): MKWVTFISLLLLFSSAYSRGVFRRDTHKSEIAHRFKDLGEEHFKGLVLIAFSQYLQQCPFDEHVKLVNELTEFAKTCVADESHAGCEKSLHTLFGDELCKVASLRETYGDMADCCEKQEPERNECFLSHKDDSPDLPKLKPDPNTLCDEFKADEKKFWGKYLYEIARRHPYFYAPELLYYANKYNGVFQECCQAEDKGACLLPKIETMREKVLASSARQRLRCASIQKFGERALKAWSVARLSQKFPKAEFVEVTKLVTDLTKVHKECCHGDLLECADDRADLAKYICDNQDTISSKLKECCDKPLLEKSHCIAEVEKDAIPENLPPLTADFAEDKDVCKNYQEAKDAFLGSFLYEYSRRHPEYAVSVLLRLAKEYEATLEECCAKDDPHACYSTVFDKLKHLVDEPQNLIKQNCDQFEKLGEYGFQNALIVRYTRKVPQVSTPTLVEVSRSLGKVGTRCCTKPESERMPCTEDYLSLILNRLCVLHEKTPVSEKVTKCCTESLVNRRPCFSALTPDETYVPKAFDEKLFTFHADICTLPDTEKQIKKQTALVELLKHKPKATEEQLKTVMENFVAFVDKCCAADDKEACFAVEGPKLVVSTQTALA

With `CC(C)=CCCC1(C)C=Cc2c(ccc(C(=O)/C=C/c3cccnc3)c2O)O1` (stereo unspecified), the CC50 at 72 h in [1] was 40.7 µM. The inhibition in vivo at 50 mg/kg/day with Leishmania donovani [2] turned out to be 49%. For the same molecule, the inhibition in vivo at 100 mg/kg/day in the data set with Leishmania donovani [3] worked out at 84.7%. Also, the Activity with Leishmania donovani [4] stood at 28.93%; in the data set with Leishmania donovani [5], 37.62%; in the data set on Leishmania donovani [6], 66.14%; with Leishmania donovani [7], 17.46%; in the data set with Leishmania donovani [8], 31.88%. In addition, the “fold change (FC)” value in the data set on J774.A1 [9] is listed as 11.6; in the data set with J774.A1 [10], 7.11; in the data set with J774.A1 [11] it was 6.3. In addition, the degraded at 10 µM in data set [12] is 30%. The half-life at 10 µM in data set [13] came out at 37.8 min. The Tmax in [14] is 37.5 min. The same molecule showed a Cmax in [15] of 820 ng/mL. This molecule yielded an AUC(0-inf) in data set [16] of 3700 ng·h/mL. Further, in data set [17], the CL/F is 464 mL/min/kg. Moreover, the half-life in [18] was 444 min. On Albumin, the KSV amounted to 2.7 ×10⁵ L/mol. The molecule further showed a Kq on Albumin of 2.7 ×10¹³ L/mol/s. Moreover, the inhibition at 25 µM in the data set with Leishmania donovani [19] was 99.8%.

The CC50 is the concentration at which the toxic effect on the cells reaches its halfway point. Broadly, the inhibition in vivo is the change of the read-out against control, counted positive when it falls. The term Tmax denotes the time from dosing to the highest level. The term Cmax denotes the peak of the concentration-time curve. One may read the AUC(0-inf) as the area under the concentration-time curve extrapolated to infinity. One may read the CL/F as clearance divided by bioavailability, as obtained after extravascular dosing. As usually defined, the inhibition is the drop in the measured response relative to a control, in per cent.
